C2C12 statin = suppressors of statin myotoxicity in C2C12 myotubes, primary screen, cell-based, single point, plate reader | C2C12 myotubes + simvastatin, ATP luminescence, 48 h; scaled: DMSO 0, geranylgeraniol control 100 | rescue of ATP level, % at 7.49 µM | 330,000 compounds, 0.78% hits;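 active = mean ATP rescue above about 67%, or every replicate alone reaching that limit, limit read from the data, passing the limit was not always enough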;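 also: myotubes were challenged with 10 µM simvastatin during compound exposure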
E-selectin induc = E-selectin induction in HUVECs, primary screen, imaging, HUVEC, immunofluorescence imaging, single point; P16581; normalized: neutral wells 0, TNF-alpha wells 100; activation, % at 7.58 µM; 260,000 compounds, 0.37% hits;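 active = mean E-selectin-positive cell signal at least 10% of the positive control, reached in at least 60% of replicates, without over 20% cell loss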
Target sequence (P16581 whole entry, looked up): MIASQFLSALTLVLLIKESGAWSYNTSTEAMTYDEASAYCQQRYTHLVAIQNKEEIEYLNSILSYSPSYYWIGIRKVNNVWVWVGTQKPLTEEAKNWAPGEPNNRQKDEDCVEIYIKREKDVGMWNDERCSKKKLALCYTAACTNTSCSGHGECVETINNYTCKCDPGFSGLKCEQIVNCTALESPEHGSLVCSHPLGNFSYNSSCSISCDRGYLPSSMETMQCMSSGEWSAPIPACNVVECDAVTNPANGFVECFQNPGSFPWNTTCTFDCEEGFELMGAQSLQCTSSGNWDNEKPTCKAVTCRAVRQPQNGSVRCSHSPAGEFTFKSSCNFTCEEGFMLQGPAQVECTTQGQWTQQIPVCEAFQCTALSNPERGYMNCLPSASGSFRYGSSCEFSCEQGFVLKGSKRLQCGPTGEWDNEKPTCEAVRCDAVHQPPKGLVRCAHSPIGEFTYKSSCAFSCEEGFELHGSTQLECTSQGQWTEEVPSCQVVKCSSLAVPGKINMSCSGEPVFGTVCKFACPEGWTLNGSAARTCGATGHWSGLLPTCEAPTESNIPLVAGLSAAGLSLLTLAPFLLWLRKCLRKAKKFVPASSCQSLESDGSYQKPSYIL
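Test system – human umbilical vein endothelial cells (HUVEC), E-selectin induction · Input – 3,000 HUVEC seeded per well · Buffer or medium – EGM-2, gelatin · Compound dosing – single-point compound dose · Detection – immunofluorescence imaging · Measure – percent E-selectin-positive cells · Controls – TNF-alpha high, DMSO low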
DENV2 CPE = inhibitors of DENV2 cytopathic effect, primary screen, cell-based, plate reader, single concentration; AID 651640, 2012; CPE inhibition, % at 9.99 µM; 350,000 compounds, 1.7% hits; DENV2-infected cells, cytopathic effect rescue; in the data active = CPE inhibition above about 20%, passing the limit was not always enough; tested in BHK-21 cells;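 also: 0% = median of neutral control wells and 100% = median of positive control wells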
An asterisk follows results filed as active; u = inconclusive; x = no result given. Hits are enriched below; roughly 2.2% of the tested compounds scored in any of these assays.

SMILES | C2C12 statin | E-selectin induc | DENV2 CPE
CN(C)C(=O)CCC(=O)N1CCCC(N2CCN(c3cccc(C(F)(F)F)c3)CC2)C1 (configuration not stated) | 2 | 0 | 2
CCCNC(=O)C[C@@H]1CC[C@H]2[C@@H](COc3ccc(NC(=O)c4ccc(C(F)(F)F)cc4)cc3C(=O)N2C)O1 | 14 | 0 | x
COC(=O)C[C@H]1CC[C@H]2[C@H](COc3ccc(NC(=O)Nc4cc(C)cc(C)c4)cc3C(=O)N2C)O1 | -5 | 0 | -1
CC(=O)C[C@@H](O)CC(=O)[C@@H]1OC(=O)CCCCCCCCc2ccccc21 | 125* | 0 | -4
CO[C@H]1CN(C)C(=O)c2ccc(NC(C)=O)cc2OC[C@@H](C)N(Cc2cc(F)ccc2F)C[C@H]1C | 6 | 0 | 0
CC(C)NC(=O)N1[C@H](CO)[C@H]2c3ccccc3N(C(=O)Nc3ccccc3)C[C@H]21 | -15 | 0 | 21*
CCCCCN(C(=O)CCc1cn(CCCCC)c2ccccc12)c1ccc(Oc2cccnc2)cc1 | x | 0 | 91*
C[C@@H]1CCCCO[C@H](CN(C)Cc2ccc(C(=O)O)cc2)[C@@H](C)CN([C@@H](C)CO)C(=O)c2cc(NC(=O)Nc3ccc4c(c3)OCO4)ccc2O1 | x | 0 | 9
CCOC(=O)N1CCC(NC(=O)c2cc(C)c3c(C)nn(-c4ccccc4)c3n2)CC1 | 118* | x | x
CCCNC(=O)N1C[C@@H]2N[C@H](C1)C2c1ccc(-c2ccc(F)cc2)cc1 (some centres not stated) | x | 0 | u
CCOC(=O)c1c(C)sc2c1N(C(=O)CN1CCOCC1)c1cc(Cl)ccc1S2 | 14 | x | x
CCN(CC)c1ccc(C(=S)N2CCN(c3ccccc3)CC2)cc1 | 80* | x | x
CO[C@@H]1CN(C)C(=O)c2ccc(NC(=O)CC(F)(F)F)cc2OC[C@H](C)NC[C@H]1C | x | 0 | 0
COCC(=O)Nc1ccc2c(c1)OC[C@H](C)N(Cc1ccccc1OC)C[C@H](C)[C@@H](OC)CN(C)C2=O | x | 0 | 22*
COc1ccc(N(C(=O)c2ccn[nH]2)C(C(=O)NC(C)(C)C)c2ccc(F)cc2)cc1 (configuration not stated) | 88* | x | x
COCc1cn(CC[C@@H]2CC[C@H](NC(=O)c3ccc(F)cc3)[C@@H](CO)O2)nn1 | -3 | 0 | -3
CCCCCCN1C[C@H](O)[C@@H](n2cc(-c3ccc(F)cc3)nn2)C[C@@H]1c1ccc(C)cc1 | 11 | x | 3
CCC[C@@H](CN1CCC[C@H]1CN1C(N)=NC[C@H]1CC(C)C)N1C[C@@H](Cc2ccccc2)N(CCc2ccc(Cl)c(Cl)c2)C1=N | -13 | 0 | 55*
COc1ccc(NC(=O)Nc2cccc3c2O[C@H](CN(C)C(=O)Nc2ccc(OC)cc2)[C@@H](C)CN([C@@H](C)CO)C3=O)cc1 | -14 | 0 | 144*
COc1ccc(NC(=O)Nc2cccc3c2O[C@H](CN(C)S(=O)(=O)c2ccccc2)[C@@H](C)CN([C@H](C)CO)C3=O)cc1 | -14 | -1 | -4
C[C@@H]1CN([C@@H](C)CO)C(=O)c2cc(NC(=O)c3ccncc3)ccc2O[C@@H](C)CCCCO[C@@H]1CN(C)S(=O)(=O)c1cccs1 | x | x | 1
C[C@H]1CN([C@@H](C)CO)C(=O)Cc2cc(NC(=O)Cc3cn(C)c4ccccc34)ccc2O[C@H]1CN(C)Cc1ccc(Oc2ccccc2)cc1 | 48 | 1 | 1
COc1cc(OC)cc(-c2nnc(SCC(=O)N3CCCC3)o2)c1 | 13 | x | x
C/C(CC(=O)Nc1ccc(Cl)c(Cl)c1)=N\NC(=O)Cc1ccccc1 | x | x | 51*
O=C(CS(=O)(=O)c1ccccc1)NC1CCCCC1 | 12 | 0 | -3
SMILES | C2C12 statin | E-selectin induc | DENV2 CPE
CN1CCN(C(=O)[C@@H]2[C@@H](CO)[C@@H]3Cn4c(cccc4=O)[C@H]2N3Cc2ccncc2)CC1 | -18 | 0 | -1
NCC[C@@H]1CC[C@@H](NC(=O)NC2CCCCC2)[C@H](CO)O1 | -8 | 0 | -3
COc1ccc(S(=O)(=O)Nc2ccc3c(c2)C(=O)N([C@@H](C)CO)C[C@@H](C)[C@H](CN(C)S(=O)(=O)c2cccs2)OCCCC[C@H](C)O3)cc1 | -35 | x | 26*
CC(C)NC(=O)Nc1ccc2c(c1)C(=O)N([C@H](C)CO)C[C@H](C)[C@H](CN(C)C(=O)Nc1ccc3c(c1)OCO3)O2 | -21 | 0 | 0
COc1ccc(S(=O)(=O)Nc2ccc3c(c2)C(=O)N([C@H](C)CO)C[C@H](C)[C@H](CN(C)Cc2ccncc2)OCCCC[C@@H](C)O3)cc1 | x | 0 | 22*
N#CCNC(=O)c1nn2c(C(F)(F)F)cc(-c3ccccc3)nc2c1Br | 14 | 7 | 7
Cc1cc(=O)[nH]c(Nc2c(C)n(C)n(-c3ccccc3)c2=O)n1 | 124* | x | x
C[C@@H]1CN([C@@H](C)CO)S(=O)(=O)c2ccc(C#C[C@@H](C)O)cc2O[C@@H]1CN(C)Cc1ccc(-c2ccccc2)cc1 | 3 | 0 | -2
C[C@H](CO)N1C[C@H](C)[C@H](CN(C)CC2CC2)Oc2ccc(NC(=O)CCCCCC(=O)Nc3ccccc3N)cc2CC1=O | 12 | 2 | 13
Cc1noc(C)c1NC(=O)NCC[C@H]1CC[C@@H](NC(=O)Nc2cccc(F)c2)[C@@H](CO)O1 | 8 | 0 | -6
COc1ccc(C#Cc2ccc([C@H]3[C@H]4CN(S(=O)(=O)c5cn(C)cn5)CCCCN4[C@H]3CO)cc2)cc1 | 10 | 0 | -3
O=C(C[C@H]1CC[C@@H]2[C@H](COC[C@@H](O)CN2C(=O)c2ccccn2)O1)NC1CCC1 | -18 | 0 | -7
CC(=O)Oc1ccccc1C(=O)OCO/N=[N+](\[O-])N1CCC[C@H]1C(=O)O | x | x | -2
O=C(C[C@H]1CC[C@H](NC(=O)C2CCOCC2)[C@H](CO)O1)NCc1ccccc1Cl | -1 | -1 | 2
COC(=O)c1ccc(N2C(=O)CC(SCC(=O)Nc3ccc(OC)cc3)C2=O)cc1 (configuration not stated) | x | 58* | 5
C[C@H]1CCCCO[C@@H](CN(C)C(=O)Nc2ccc3c(c2)OCO3)[C@@H](C)CN([C@@H](C)CO)C(=O)c2cc(NC(=O)c3ccncc3)ccc2O1 | x | 0 | 2
CN(C)C(=O)c1ccc(-c2ccc([C@@H]3[C@@H](C#N)N(C(=O)Cc4ccccn4)[C@H]3CO)cc2)cc1 | 4 | 0 | -12
C[C@H]1CN([C@@H](C)CO)C(=O)c2cccc(NC(=O)CCCCCC(=O)Nc3ccccc3N)c2O[C@H]1CN(C)S(=O)(=O)c1cccs1 | x | 0 | 55*
COc1ccc(S(=O)(=O)Nc2ccc3c(c2)CC(=O)N([C@H](C)CO)C[C@@H](C)[C@H](CN(C)Cc2ccccc2)O3)cc1 | 72* | x | -8
CCOC(=O)N1CCN(CC(O)COc2ccc(-c3ccccc3)cc2)CC1 (configuration not stated) | -3 | x | -2
COCCn1c(C)cc(C(=O)CSc2cc(C)c3ccccc3n2)c1C | 5 | x | x
Cc1ccc(N(C(=O)c2csnn2)C(C(=O)NC2CCCCC2)c2ccccn2)cc1C (configuration not stated) | 81* | 0 | 0
